# From publication PMC9099131 (Clinical and Translational Science, 2022)
# Columns and labels:
# [1] = Single-dose plasma pharmacokinetics of trazpiroben alone and with esomeprazole; format: in vivo, human (healthy adults); details: for AUC∞, Geometric LSM / Cmax, Geometric LSM: ANOVA
# Method in brief: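 Healthy adults dosed orally with 25 mg on day 1; after a 4-day washout, the proton pump inhibitor was given at 40 mg once daily on days 8–12, with 25 mg co-dosed 1 h after it on day 11 following a ≥10 h fast. Plasma was sampled predose to 48 h and assayed by validated LC-MS/MS (0.05–50.00 ng/ml), with BLQ values set to zero. Noncompartmental parameters were derived, and ln AUC∞/Cmax were analysed by ANOVA (treatment fixed, participant random).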
# [2] = ref data on file, cited from earlier work
# [3] = trazpiroben 25 mg alone, N = 12
# [4] = trazpiroben 25 mg and esomeprazole 40 mg, N = 12
# [5] = plasma, single oral dose trazpiroben 25 mg alone, N = 12
# [6] = single dose alone or in the presence of esomeprazole
# [7] = single oral dose trazpiroben 25 mg alone, N = 12
# [8] = single oral dose trazpiroben 25 mg with esomeprazole 40 mg once daily, N = 12
# [9] = trazpiroben 25 mg with esomeprazole 40 mg vs alone
# [10] = single oral dose of trazpiroben 25 mg alone on day 1
smiles,measurement,setting,value
O=C(O)c1cccc(CN2CN(C3CCCCC3)C3(CCN(CCCC(=O)c4ccccc4)CC3)C2=O)c1 [Trazpiroben],"AUC∞, Geometric LSM",[1]; [3],44.03 ng·h/mL
same,"Cmax, Geometric LSM",[1]; [3],19.76 ng/mL
same,"AUC∞, Geometric LSM",[1]; [4],38.85 ng·h/mL
same,"Cmax, Geometric LSM",[1]; [4],17.24 ng/mL
same,"AUC∞, Geo. mean (CV%)",[1]; [5],44.03 (27.50) ng h/ml
same,"Cmax, Geo. mean (CV%)",[1]; [5],19.76 (36.50) ng/ml
same,"Tmax, Median (min, max)",[1]; [5],"1.00 (0.50, 1.53) h"
same,"t1/2, Mean (±SD)",[1]; [5],6.21 ± 3.96 h
same,approximate half-life of biphasic decline,[1]; [6],6 to 7 h
same,time postdose at which mean plasma concentration peaked,[1]; [6],around 1 h
same,"CL/F, Geo. mean (CV%)",[1]; [7],567.90 (27.50) L/h
same,"Vz/F, Geo. mean (CV%)",[1]; [7],4137.00 (77.80) L
same,"CL/F, Geo. mean (CV%)",[1]; [8],643.50 (31.10) L/h
same,"Vz/F, Geo. mean (CV%)",[1]; [8],4716.00 (102.00) L
same,GMR for plasma AUC∞ lower following co-administration versus trazpiroben alone,[1]; [9],11.8%
same,GMR for plasma Cmax lower following co-administration versus trazpiroben alone,[1]; [9],12.8%
same,vital sign and ECG parameters,following both treatments,no clinically meaningful changes
same,tolerability,"healthy adults, administration alone and alongside esomeprazole",well‐tolerated
same,CNS or cardiovascular safety concerns,single agent or co-administered with esomeprazole,no CNS or cardiovascular safety concerns were observed
same,Number of participants with treatment‐emergent AEs,[10],2 (17) n (%)
same,Participants reporting AEs: Folliculitis,[10],0 (0) n (%)
same,Participants reporting AEs: General disorders and administration site conditions,[10],0 (0) n (%)
same,Participants reporting AEs: Headache,[10],1 (8) n (%)
same,Participants reporting AEs: Infections and infestations,[10],0 (0) n (%)
same,Participants reporting AEs: Influenza‐like illness,[10],0 (0) n (%)
same,Participants reporting AEs: Menstruation delayed,[10],0 (0) n (%)
same,Participants reporting AEs: Nervous system disorders,[10],1 (8) n (%)
same,Participants reporting AEs: Oropharyngeal pain,[10],0 (0) n (%)
same,Participants reporting AEs: Reproductive system and breast disorders,[10],0 (0) n (%)
same,"Participants reporting AEs: Respiratory, thoracic, and mediastinal disorders",[10],1 (8) n (%)
same,Participants reporting AEs: Throat irritation,[10],1 (8) n (%)
same,Participants reporting AEs: Vessel puncture site pain,[10],0 (0) n (%)
same,Participants reporting AEs: Vessel puncture site reaction,[10],0 (0) n (%)
same,"deaths, serious AEs, discontinuations due to AEs","whole study, 12 participants","No deaths, serious AEs, or discontinuations due to AEs were reported"
same,mean solubility,[2]; pH 1.15,1210 µg/mL
same,solubility,[2]; pH 6.97,50 µg/mL
